Assay: Toxicity liver stage against HepG2, at 10uM
Assay type: cell-based
Design: test concentration 10 uM, cell line HepG2-A16-CD81EGFP
Settings: human, HepG2-A16-CD81EGFP cells; read-out: INHIBITION
Summary of the method: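 Uninfected HepG2-A16-CD81EGFP cells, 3 × 10^3 per well, 1536-well, plated on prespotted compound at 10 μM final, parasite-free screening media added to match infected plates; puromycin 10 μM positive, DMSO 0.5% negative; run in parallel with 48 h PbLuc assay at 37 °C, 5% CO2; viability by CellTiter-Glo luminescence, normalized to controls.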

Row | Compound | cytotoxicity at 10 µM [%]
1 | NC(=O)c1nc(-c2cccc(Cl)c2)oc1N | 2.69
2 | CC(C)Oc1ccc(C(=O)Nc2nncs2)cn1 | -7.94
3 | COc1ccc(-c2cc(CC3(NCc4ccc(C)o4)COC3)no2)cc1 | -5.88
4 | COCCN1C(=O)CO[C@H]2CN(S(=O)(=O)c3ccccc3)C[C@H]21 | -0.843
5 | O=C1COC[C@H]([C@H](O)c2ccc(NC(=O)c3ccco3)cc2)N1 | -2.33
6 | O=C(NCCS(=O)(=O)N1CCN(c2ncccn2)CC1)C1CC1 | -4.15
7 | COCC1CN(C(=O)Cc2ccccn2)Cc2ncn(C)c21 (stereo unspecified) | 1.73
8 | COCC(=O)N1CC[C@H]2C[C@H](c3nnc(C4CC4)o3)O[C@@H]2C1 | 4.85
9 | CC1c2ncc(Cn3cncn3)n2CCN1C(=O)c1cscn1 (stereo unspecified) | -17.5
10 | CN1CCN(C[C@@H]2OC[C@H]3CN(Cc4ccncc4)CC[C@H]32)CC1 | 1.96
11 | CS(=O)(=O)N1CCOCC2(CCN(C(=O)c3cnccn3)CC2)C1 | -0.152
12 | Cc1cc(SCC(N)=O)nc(-c2ccc(F)cc2)n1 | -3.42
13 | O=C1CSC(c2ccc3c(c2)OCO3)c2cn[nH]c2N1 (stereo unspecified) | 4.29
14 | Cc1occc1C(=O)N1CCC2(CCC(C(=O)NCC3CC3)O2)CC1 (stereo unspecified) | 9.53
15 | CCOCC1CN(S(C)(=O)=O)Cc2ncn(CC3CC3)c21 (stereo unspecified) | -12
16 | O=c1c2cc3c(cc2nnn1Cc1cccc(F)c1)OCCO3 | 6.39
17 | CCCN(c1ccccc1C(=O)O)S(=O)(=O)c1ccc2ccccc2c1 | -2.32
18 | CCN1CCCC(O)(CNCc2ccc3c(c2)OCO3)C1 (stereo unspecified) | 2.34
19 | CCCc1nc(N(C)Cc2ccco2)c2c(n1)c(C)nn2CC | 16.9
20 | COCCCNC(=O)c1nnsc1-c1ccccc1 | 5.09
21 | CC(NC(=O)C1CCCCC1)c1cc(O)nc(-c2cccnc2)n1 (stereo unspecified) | 5.84
22 | CNC(=O)C1CN(C)CCN1c1nc(C)cc(C)n1 (stereo unspecified) | 15.3
23 | CC(=O)N[C@@H]1CN(C(=O)Cc2coc3cc(C)ccc23)C[C@H]1O | 5.84

Row | Compound | cytotoxicity at 10 µM [%]
24 | Cc1cc(N(C)C)nc(C2(C)CCNCC2)n1 | 7.79
25 | O=C(N[C@@H]1CC[C@@H](N2CCCC2)[C@@H]1O)c1cc2ccccc2[nH]1 | -4.92
26 | COc1ccc(-c2cc(C(=O)NCCn3ccnc3)n(C)n2)cc1 | 3.86
27 | CC(=O)N[C@@H]1CN(C(=O)CC2CCOCC2)C[C@H]1O | -3.3
28 | Cc1ccc(CN2CCCC(c3cncc(C)n3)C2)cn1 (stereo unspecified) | -9.35
29 | Cc1ncsc1-c1nnc(C2CCN(Cc3cccc(Cl)c3)CC2)o1 | -8.19
30 | CCc1ccc(S(=O)(=O)Nc2ccncc2)s1 | 0.453
31 | CC(Cc1ccccc1F)C(=O)Nc1cccc(OCC(N)=O)c1 (stereo unspecified) | -1.34
32 | CC(CNC(=O)c1cccc(-n2cccn2)n1)Cn1ccnc1 (stereo unspecified) | 7.73
33 | OCCN1CCN(Cc2cn(-c3ccccc3)nn2)CC1 | 1.42
34 | O=C(NC1CCN(C2CC2)CC1)c1cn(-c2ccc(Cl)cc2)nn1 | -2.87
35 | CC(C)N1CCC(NC(=O)NCc2ccccc2)CC1 | 5.89
36 | NS(=O)(=O)CCN1CCN(c2cc(F)ccc2F)CC1 | -14.4
37 | CC(C)OCCNC1(c2ccc(Cl)cc2)CCOCC1 | 5.5
38 | Cn1ccnc1-c1cccc(NC(=O)NCC(=O)NC(C)(C)C)c1 | -3.84
39 | CNS(=O)(=O)CCCn1nnc(-c2ccc(F)c(C)c2)n1 | -1.52
40 | CC(C)Oc1cccc(C(O)CNC(=O)NCc2cccs2)c1 (stereo unspecified) | -2.79
41 | Cc1nnc2n1CCN(C(=O)c1cn(-c3ccc(F)cc3)nn1)C2 | -149
42 | Cc1nc(C)n(CC2CCCN2CC(=O)Nc2cccnc2)n1 (stereo unspecified) | 2.04
43 | CN(C)S(=O)(=O)Nc1ccc(-n2nccc2C(F)(F)F)cc1 | 5.65
44 | CCN(Cc1ccoc1)C(=O)c1cc(C)c(C)c(S(N)(=O)=O)c1 | -1.69
45 | CCC(C)NC(=O)CCc1ccnc2ccccc12 (stereo unspecified) | 5.44
46 | O=C(CC1CCCO1)NCCc1ccc(Br)cc1F (stereo unspecified) | -7.78

Row | Compound | cytotoxicity at 10 µM [%]
47 | O=C(NC1CCCN(c2ccccc2Cl)C1)c1nc(=O)[nH][nH]1 (stereo unspecified) | -10.9
48 | CCc1ccc(CN(C(=O)CCn2cc(S(N)(=O)=O)cn2)C2CC2)cc1 | 6.37
49 | CN(Cc1cccc(OC(F)(F)F)c1)Cc1cnn(C)c1 | -3.41
50 | COc1ccccc1C1CCN(C(=O)c2ncccc2OC(C)C)C1 (stereo unspecified) | -0.67
51 | CC(C)N(C(=O)CCc1cccc(F)c1)C1CCOCC1 | -5.21
52 | CC(=O)N(C)Cc1cccc(NC(=O)N(C)CCc2cccs2)c1 | -2.67
53 | CC1(CNC(=O)NCc2ccsc2)CCCS1 (stereo unspecified) | 1.82
54 | CC(C)CCNC(=O)c1ccc(-c2ccco2)[nH]c1=O | -9.62
55 | CN(CCNC(=O)N1CCN(Cc2ccon2)CC1)C1CCCC1 | 15.6
56 | CC(Cn1cccn1)NC(=O)Nc1ccc(F)cc1 (stereo unspecified) | 19.7
57 | O=C(NC1CCCN(c2ncccn2)C1)c1ccoc1 (stereo unspecified) | -4.56
58 | COCCOCC(=O)Nc1ccc(Br)cc1F | -10.5
59 | CCN(CC)C(=O)c1ccc(-c2ccsc2)nc1C | -13.4
60 | Cc1nnn2c1COC(CNC(=O)c1cccn1C)C2 (stereo unspecified) | 6.09
61 | CCNc1ncc(CN2C[C@@H](CN3CCC(CO)CC3)[C@@H](CO)C2)cn1 | -6.03
62 | Cc1nn(CCNS(=O)(=O)NCc2ccccc2)c(C)c1Cl | -6.49
63 | Cn1c(CN2CCC(O)CC2)nnc1C1CCCN(c2ccncc2)C1 (stereo unspecified) | 9.29
64 | O=C(c1cccc(C2CCNC2)c1)N1CCC(c2ncc[nH]2)CC1 (stereo unspecified) | -5.03
65 | Cn1cnnc1SCC(=O)NC1CC(=O)N(CCc2ccccc2)C1 (stereo unspecified) | 3.03
66 | Cc1ncccc1Oc1ncnc(N2CCC(O)(CO)CC2)c1C | -2.4
67 | CCn1cnnc1CCNCc1c[nH]nc1-c1ccc(F)cc1 | 1.31
68 | CN(Cc1cc(C2CC2)[nH]n1)Cc1cc2ccc(F)cc2[nH]c1=O | 7.84
69 | COCC(=O)N1CCN(C(=O)Cc2cccs2)[C@H]2CS(=O)(=O)C[C@H]21 | 2.21

Row | Compound | cytotoxicity at 10 µM [%]
70 | Cc1nc(-c2ccncc2)ncc1C(C)NC(=O)Cn1ccccc1=O (stereo unspecified) | 4.01
71 | CN(CC1(CO)CCC1)C(=O)c1cc(COc2ccccc2F)[nH]n1 | 12.1
72 | CCC(=O)N1Cc2nnc(C3CCOCC3)n2C(Cc2c[nH]cn2)C1 (stereo unspecified) | -11.2
73 | Cc1cccc2c1nc(CCO)n2-c1ccc(N)nc1 | -1.32
74 | CC/C=C(\C)CN1CCC(CNC(=O)c2ccnc(N)c2)C1 (stereo unspecified) | 8.32
75 | Cn1cc(Cl)c(CN2CCn3nc(C(=O)N4CCCC4)cc3C2)n1 | 2.42
76 | CCn1ccnc1CNC1CC(=O)N(CCc2cccc(Cl)c2)C1 (stereo unspecified) | -127
77 | CN(CCC1CCOCC1)C(=O)C1CCC(=O)N(Cc2ccccn2)C1 (stereo unspecified) | -2.06
78 | CCN(CCc1nc2cc(C)ccc2[nH]1)C(=O)[C@@H](N)COC | -2.64
79 | Cc1ccc2c(c1)c(CNC(=O)C1CC(=O)N(C3CC3)C1)nn2C (stereo unspecified) | -0.502
80 | Cc1nc(CN2CC(Cc3ccccc3)CC2=O)no1 (stereo unspecified) | 2.42
81 | Cc1ncc(C(=O)N2CCCC(C(=O)c3nccn3C)C2)c(O)n1 (stereo unspecified) | -2.28
82 | Cc1ccc2c(c1)c(CNC(=O)C1CCN(C(C)C)CC1)nn2C | -14.8
83 | CC(CC#N)n1ccc(C(F)(F)F)n1 (stereo unspecified) | -8.88
84 | CCN(C(C)=O)c1nc(CN2CCCC2Cn2cncn2)cs1 (stereo unspecified) | -5.15
85 | CCOc1ccc(Cl)c(C(=O)N2CCN(C(=O)OC)CC2)n1 | -6.33
86 | C=C(C)CN1CCC(NC(=O)c2scnc2C)CC1 | -6.35
87 | CC(=O)N(Cc1noc(C2CC2)n1)C1CCN(Cc2ccccc2)C1 (stereo unspecified) | -5.59
88 | Cc1cc(C(=O)N2CCCN(Cc3nccn3C(C)C)CC2)no1 | -2.72
89 | Cc1noc2ncc(C(=O)NCC3CCCOC3)cc12 (stereo unspecified) | -8.42
90 | Cc1c(C(=O)NCc2ccnc(OCC(F)(F)F)c2)cnn1C | -5.78
91 | CCOc1cccc2c1OCC(C(=O)NS(=O)(=O)c1c(C)noc1C)=C2 | -12.1
92 | CC(C)c1cnc(CN(C)C2CCN(CCn3cc(C#N)cn3)C2)o1 (stereo unspecified) | -4.98

Row | Compound | cytotoxicity at 10 µM [%]
93 | Cc1nccn1C1CCCN(C(=O)c2cccc(Cn3ccnc3)c2)C1 (stereo unspecified) | -24.6
94 | COc1cc(OC)cc(C(=O)N(C)Cc2nnc3ccccn23)c1 | -26.9
95 | CC(C)c1nc(C2CCCN(C(=O)c3ccc4[nH]nnc4c3)C2)no1 (stereo unspecified) | 7.34
96 | CCN(Cc1ccc2c(c1)OCO2)Cc1nc2c(cnn2C)c(=O)[nH]1 | -21
97 | Cc1ccsc1C(=O)N1CCN(Cc2cscn2)CC1 | -12
98 | CN(C)c1cc(CNC(=O)c2cnccn2)ccn1 | -17.7
99 | CC1CN(C(=O)c2ccn(-c3cccc(Cl)c3)n2)CCO1 (stereo unspecified) | -5.25
100 | CNC(=O)C1CCN(C(=O)c2ccn(-c3ccc(F)cc3)n2)CC1 | -2.7
101 | COc1c(CNCc2cccc(CS(C)(=O)=O)c2)c(C)nn1C | -5.6
102 | Cc1cnn(CC2CCCN2C(=O)c2cccc(CC#N)c2)c1 (stereo unspecified) | -8.62
103 | CC1(C)Cc2cc(-c3cncn3CCNC3CCS(=O)(=O)C3)ccc2O1 (stereo unspecified) | 2.95
104 | c1cnc(N2CCCC3(COCCN(CC4CC4)C3)C2)nc1 (stereo unspecified) | 3.22
105 | CN1CC(=O)N(c2ccsc2)CC12CCN(S(=O)(=O)C1CC1)C2 (stereo unspecified) | -0.298
106 | CCO[C@@H]1CN(Cc2scnc2C)[C@@H]2CCCO[C@@H]21 | -151
107 | Cc1ccc2c(n1)N(CCn1cccn1)CCN(CC1CC1)C2 | 8.83
108 | O=C(c1ccco1)N1CCO[C@@H]2CN(Cc3nccs3)CC[C@@H]2C1 | -111
109 | O=C(Nc1cccnc1)[C@H]1CN(C2CCCC2)C[C@H]2OCC[C@@H]12 | 9.81
110 | COc1ccc(S(=O)(=O)N2Cc3c(CN(C)C)nn(C)c3C2)cc1 | 3.94
111 | CC(=O)N1CCN(Cc2ccc(F)cc2)CC2(CC(=O)N(C)C2)C1 (stereo unspecified) | -2.78
